Measured values published in ChEMBL document CHEMBL1667822, “Selective antagonists of mouse trace amine-associated receptor 1 (mTAAR1): discovery of EPPTB (RO5212773)” (Bioorg Med Chem Lett, 2011).

Key:
[1] = molecular target: Trace amine-associated receptor 1 (Mus musculus, UniProt Q923Y8); experiment: Antagonist activity at mouse TAAR1 assessed as reversal of endogenous beta-PEA effect; type: functional
How it was run: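 Mouse TAAR1 antagonist dose–response run as an in vitro cAMP functional assay. Efficacy is the reversal of the effect of the endogenous agonist β-PEA, with 100% efficacy defined as 0% min% stim. Values are averages of at least two independent experiments.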

[2] = molecular target: D(1A) dopamine receptor (Homo sapiens) (UniProt P21728); experiment: Displacement of [3H]SCH 23390 from human recombinant dopamine D1 receptor expressed in CHO cells; type: cell-based; conditions: concentration not given here
Sequence of D(1A) dopamine receptor (Homo sapiens) (P21728 whole entry): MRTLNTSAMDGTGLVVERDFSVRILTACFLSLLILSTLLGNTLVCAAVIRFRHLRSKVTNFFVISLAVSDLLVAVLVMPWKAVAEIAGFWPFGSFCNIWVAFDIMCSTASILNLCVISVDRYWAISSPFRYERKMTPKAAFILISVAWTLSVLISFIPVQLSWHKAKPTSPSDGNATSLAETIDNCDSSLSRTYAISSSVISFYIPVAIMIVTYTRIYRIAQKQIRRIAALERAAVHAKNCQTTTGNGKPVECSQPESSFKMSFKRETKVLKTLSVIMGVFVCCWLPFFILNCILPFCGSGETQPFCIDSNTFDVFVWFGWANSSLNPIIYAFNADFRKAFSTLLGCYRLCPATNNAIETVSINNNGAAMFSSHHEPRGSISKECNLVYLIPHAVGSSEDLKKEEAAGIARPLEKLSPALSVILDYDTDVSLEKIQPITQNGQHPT

Homo sapiens = species on record: Homo sapiens; experiment: Inhibition of human vasoactive intestinal peptide receptor VPAC1 at 10 uM

Sequence of Trace amine-associated receptor 1 (Q923Y8 whole entry): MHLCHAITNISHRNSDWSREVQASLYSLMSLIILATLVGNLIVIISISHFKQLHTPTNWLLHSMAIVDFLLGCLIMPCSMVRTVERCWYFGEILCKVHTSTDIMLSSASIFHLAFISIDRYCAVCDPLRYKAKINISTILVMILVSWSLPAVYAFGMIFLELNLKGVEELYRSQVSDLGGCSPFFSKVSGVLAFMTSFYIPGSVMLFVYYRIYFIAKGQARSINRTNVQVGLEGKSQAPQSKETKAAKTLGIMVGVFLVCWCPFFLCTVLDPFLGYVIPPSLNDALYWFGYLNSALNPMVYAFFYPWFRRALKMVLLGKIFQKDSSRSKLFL

Structure (SMILES): CCOc1cccc(NC(=O)c2ccc(N3CCCC3)c(C(F)(F)F)c2)c1
- IC50 [1]: 28 nM
- inhibition [2]: 25%
- inhibition (Homo sapiens): 13%
